Measurements taken from ChEMBL document CHEMBL3297691, “Development and bioorthogonal activation of palladium-labile prodrugs of gemcitabine” (J Med Chem, 2014).
The source made the active and inactive calls. The calls are words filed in the database; no cut-off is given here.

How the values were obtained:
[1] = Cytotoxicity against human BxPC3 cells after 5 days by PrestoBlue assay; format: functional, cell-based; settings: BXPC-3, 96 h, in the assay text read “4 days” for “5 days”
[2] = Cytotoxicity against human MIAPaCa2 cells after 4 days by PrestoBlue assay; settings: MIA PaCa-2, 96 h
BXPC-3 [3] = assay: Cytotoxicity against human BxPC3 cells at 30 nM up to 120 hrs by IncuCyte ZOOM analysis; format: functional, cell-based
Procedure, shortened: (§1)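 BxPC-3 cells in RPMI with 10% FBS and 2 mM L-glutamine were treated once at 30 nM. Wells were imaged every 3 h for 5 d (120 h) by IncuCyte ZOOM inside the incubator (37 °C, 5% CO2). Confluence came from image analysis; n = 3, ± SD.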

[4] = Toxicity in human BxPC3 cells assessed as cell growth at 30 nM up to 120 hrs by IncuCyte ZOOM analysis; format: cell-based; settings: bxpc-3, 120 h, 0.03 µM; procedure, shortened: as §1
[5] = Prodrug conversion in phosphate buffered saline assessed as formation of gemcitabine at 100 uM after 24 hrs by HPLC analysis in presence of palladium-resins; format: physicochemical; settings: buffer
Procedure, shortened: (§2)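 Prodrug at 100 μM in PBS (300 mOsm/kg, pH 7.4) was shaken at 1400 rpm and 37 °C with Pd0-resins (1 mg/mL, 4.4% w/w Pd; [Pd0] 400 μM). Samples were taken at 0, 6 and 24 h for reverse-phase HPLC with UV at 280 nm: water/acetonitrile with 0.1% formic acid, 95:5 to 5:95 over 3 min.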

[6] = Prodrug conversion in phosphate buffered saline assessed as compound retention time at 100 uM after 6 to 24 hrs by HPLC analysis in presence of palladium-resins; format: physicochemical; settings: buffer; procedure, shortened: as §2
BXPC-3 [7] = assay: Cytotoxicity against human BxPC3 cells at 10 to 100 nM after 5 days by PrestoBlue assay in presence of palladium-resins; format: functional, cell-based
Procedure, shortened: (§3)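 BxPC-3 (RPMI; 2,500 cells/well) or Mia PaCa-2 (DMEM; 1,000 cells/well) in 10% FBS and 2 mM L-glutamine were grown 48 h, then given fresh medium with compound (3, 10, 30, 100, 300 nM), with or without Pd0-resins (0.67 mg/mL), in 0.1% DMSO. After 5 days at 37 °C and 5% CO2, PrestoBlue (10% v/v) was added for 60 min; fluorescence ex 540/em 590 nm, normalized to DMSO wells; n = 3.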

[8] = Cytotoxicity against human MIAPaCa2 cells at 30 to 300 nM after 5 days by PrestoBlue assay; format: cell-based; settings: mia paca-2, 120 h, 0.3 µM; procedure, shortened: as §3
BXPC-3 [9] = assay: Cytotoxicity against human BxPC3 cells at 100 nM after 5 days by PrestoBlue assay in presence of palladium-resins; format: functional, cell-based; procedure, shortened: as §3
MIA PaCa-2 = assay: Cytotoxicity against human MIAPaCa2 cells at 30 to 300 nM after 5 days by PrestoBlue assay in presence of palladium-resins; format: functional, cell-based; procedure, shortened: as §3
[10] = Cytotoxicity against human BxPC3 cells at 10 to 100 nM after 5 days by PrestoBlue assay; format: cell-based; settings: bxpc-3, 120 h, 0.1 µM; procedure, shortened: as §3
[11] = Cytotoxicity against human BxPC3 cells after 4 days by PrestoBlue assay; settings: BXPC-3, 96 h
[12] = Cytotoxicity against human MIAPaCa2 cells after 5 days by PrestoBlue assay; format: functional, cell-based; settings: MIA PaCa-2, 96 h, in the assay text read “4 days” for “5 days”
[13] = Prodrug conversion in phosphate buffered saline assessed as gemcitabine retention time at 100 uM after 6 to 24 hrs by HPLC analysis in presence of palladium-resins; format: physicochemical; settings: buffer; procedure, shortened: as §2
Danio rerio = organism: Danio rerio; assay: Prodrug conversion in zebrafish yolk assessed as formation of rhodamine 110 at 5 uM after 24 hrs by fluorescence microscopic analysis in presence of palladium-resins; settings: in vivo
[14] = Toxicity in human MIAPaCa2 cells assessed as induction of DNA damage by measuring phosphorylated gamma-H2AX level at 300 nM after 24 hrs by immunofluorescence analysis in presence of palladium-resins; format: cell-based; settings: mia paca-2, 24 h, 0.3 µM
Procedure, shortened: (§4)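 Mia PaCa-2 cells (2,000/well, DMEM) were grown 48 h, then treated 24 h at 300 nM in 0.1% DMSO, with or without Pd0-resins (0.67 mg/mL). The prodrug–resin mix was preincubated 24 h at 37 °C before addition. Cells were fixed in 4% paraformaldehyde and permeabilized with 0.1% Triton X-100. Staining used rabbit anti-phospho-H2AX Ser139 (1:400, 1 h, RT), then Alexa 488 secondary, Hoechst and phalloidin. Imaged by confocal microscopy.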

[15] = Toxicity in human MIAPaCa2 cells assessed as induction of DNA damage by measuring phosphorylated gamma-H2AX level at 300 nM after 24 hrs by immunofluorescence analysis; format: cell-based; settings: mia paca-2, 24 h, 0.3 µM; procedure, shortened: as §4
[16] = Prodrug conversion in phosphate buffered saline assessed as half life of formation of gemcitabine at 100 uM by HPLC analysis in presence of palladium-resins; format: physicochemical; settings: buffer

## C#CCOC(=O)OC[C@H]1O[C@H](n2ccc(N)nc2=O)C(F)(F)[C@@H]1O
[1]
  EC50: 0.013 µM
[2]
  EC50: 0.045 µM

## C=CCOC(=O)Nc1ccn(C2O[C@H](CO)[C@@H](O)C2(F)F)c(=O)n1 (single isomer, unassigned)
BXPC-3 [3]
  Activity: Active
[4]
  Activity: 100%
[5]
  Drug metabolism: Active
[6]
  Retention_time: 2.56 min
BXPC-3 [7]
  Activity: Active
[8]
  Activity: Non-toxic
BXPC-3 [9]
  Activity: Active
MIA PaCa-2
  Activity: Active
[10]
  Activity: Non-toxic
[11]
  EC50: 0.335 µM
[12]
  EC50: 0.9 µM

## Nc1ccn([C@H]2O[C@H](COC(=O)OCc3ccccc3)[C@@H](O)C2(F)F)c(=O)n1
[1]
  EC50: 0.012 µM
[12]
  EC50: 0.029 µM

## Nc1ccn([C@@H]2O[C@H](CO)[C@@H](O)C2(F)F)c(=O)n1 [GEMCITABINE]
[1]
  EC50: 0.01 µM
[13]
  Retention_time: 0.93 min
[12]
  EC50: 2 µM

## C#CCOC(=O)Nc1ccc2c(c1)Oc1cc(NC(=O)OCC#C)ccc1C21OC(=O)c2ccccc21
Danio rerio
  Drug metabolism: metabolite_detected

## C#CCOC(=O)Nc1ccn([C@H]2O[C@H](CO)[C@@H](O)C2(F)F)c(=O)n1
BXPC-3 [3]
  Activity: Active
[1]
  EC50: 0.237 µM
[4]
  Activity: 100%
[5]
  Drug metabolism: Active
[6]
  Retention_time: 2.45 min
BXPC-3 [7]
  Activity: Active
[8]
  Activity: Non-toxic
BXPC-3 [9]
  Activity: Active
[14]
  Activity: Toxic
MIA PaCa-2
  Activity: Active
[10]
  Activity: Non-toxic
[15]
  Activity: Non-toxic
[16]
  t1/2: < 6 h
[12]
  EC50: 1.4 µM

## O=C(Nc1ccn([C@H]2O[C@H](CO)[C@@H](O)C2(F)F)c(=O)n1)OCc1ccccc1
[6]
  Retention_time: 2.96 min
BXPC-3 [9]
  Activity: inactive
[11]
  EC50: 0.253 µM
[12]
  EC50: 0.094 µM

## C=CCOC(=O)OC[C@H]1O[C@H](n2ccc(N)nc2=O)C(F)(F)[C@@H]1O
[1]
  EC50: 0.022 µM
[12]
  EC50: 0.027 µM

## O=C(Nc1ccc2c(c1)Oc1cc(NC(=O)OCc3ccccc3)ccc1C21OC(=O)c2ccccc21)OCc1ccccc1
Danio rerio
  Drug metabolism: metabolite_notdetected
